IC50, inhibition and minimal effective dose data for 13 molecules are collected here from ChEMBL document CHEMBL3407447, “Probing the molecular and structural elements of ligands binding to the active site versus an allosteric pocket of the human farnesyl pyrophosphate synthase” (Bioorg Med Chem Lett, 2015).

Each structure is given as a SMILES string. The source made the active and inactive calls. The calls are words filed in the database; no cut-off is given here.

One may read the IC50 as the concentration that inhibits the measured activity by half. A lower IC50 goes with greater potency.

For the first experiment, the target named is T1, Farnesyl pyrophosphate synthase (Homo sapiens, UniProt P14324).
T1 sequence (P14324 whole entry): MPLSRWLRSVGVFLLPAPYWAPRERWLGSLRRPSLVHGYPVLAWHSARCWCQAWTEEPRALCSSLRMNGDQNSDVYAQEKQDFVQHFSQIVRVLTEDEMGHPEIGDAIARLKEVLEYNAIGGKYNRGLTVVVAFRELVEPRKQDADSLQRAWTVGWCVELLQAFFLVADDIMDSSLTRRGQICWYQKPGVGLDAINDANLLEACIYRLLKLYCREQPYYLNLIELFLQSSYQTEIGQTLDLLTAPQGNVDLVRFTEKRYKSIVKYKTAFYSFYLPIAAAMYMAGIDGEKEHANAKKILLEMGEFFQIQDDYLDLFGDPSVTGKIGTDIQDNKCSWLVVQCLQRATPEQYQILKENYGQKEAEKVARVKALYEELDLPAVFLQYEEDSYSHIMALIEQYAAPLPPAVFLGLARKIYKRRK
In words: Inhibition of human FPPS.
Details: not given
For `CC(C)C(C)c1[nH]c2ccc(-c3ccccc3)cc2c1CC(P(=O)(O)O)P(=O)(O)O` (centres undefined), the IC50 came out at 1100 nM.

Another experiment concerns the target T2, Farnesyl pyrophosphate synthase (Homo sapiens) (UniProt P14324).
T2 sequence (whole entry): T1 sequence (P14324 whole entry)
The experiment can be described thus: Inhibition of human FPPS at 10 uM.
Details: not given
An outline of the steps: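 Single fixed-concentration screen in the human FPPS enzyme inhibition assay, run alongside two known bisphosphonate inhibitors as positive controls.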
Regarding `Cn1c(NCC(P(=O)(O)O)P(=O)(O)O)nc2ncccc21`, the inhibition entry was “Active”.
The same measure, in the same setting: then `Cn1c(NCC(P(=O)(O)O)P(=O)(O)O)nc2cccnc21`, with “inactive”; and `Cn1cc(CC(P(=O)(O)O)P(=O)(O)O)c2ccccc21`, with “Active”; and `CC(C)C(C)c1[nH]c2ccc(-c3ccccc3)cc2c1CC(P(=O)(O)O)P(=O)(O)O` (centres undefined), with “Active”.
The same measure, in the same setting: the result for `CC(C)C(C)c1[nH]c2ccccc2c1CC(P(=O)(O)O)P(=O)(O)O` (centres undefined) reads “Active”.
The same measure, in the same setting: then `Cc1c(CC(P(=O)(O)O)P(=O)(O)O)c2ccccc2n1C`, with “Active”.
As for `CC(c1[nH]c2ccccc2c1CC(P(=O)(O)O)P(=O)(O)O)C1CCCC1` (centres undefined), the inhibition result is “Active”.
The same measure, in the same setting: then `CCn1cc(CC(P(=O)(O)O)P(=O)(O)O)c2ccccc21`, with “Active”; and `Cc1[nH]c2ccccc2c1CC(P(=O)(O)O)P(=O)(O)O`, with “Active”; and `CC(C)(C)c1[nH]c2ccccc2c1CC(P(=O)(O)O)P(=O)(O)O`, with “Active”.
On the same count and under the same terms, then `CC(C)n1cc(CC(P(=O)(O)O)P(=O)(O)O)c2ccccc21`, with “Active”.

The test system of the next experiment is Rattus norvegicus. In words: Reduction in hypercalcemia in sc dosed rat. The conditions noted are these: read-out: MED. It is filed as functional.
As for `O=P(O)(O)C(O)(Cc1cnc2ccccn12)P(=O)(O)O` [MINODRONIC ACID], the minimal effective dose was 0.03 mg/kg.
Still for that read-out and setting: then `O.O=P(O)(O)C(O)(Cn1ccnc1)P(=O)(O)O` [ZOLEDRONIC ACID], with 0.03 mg/kg.
